The text below walks through data of ChEMBL document CHEMBL1926536, “Synthesis, molecular modeling studies and biological evaluation of fluorine substituted analogs of GW 501516” (Bioorg Med Chem, 2011).

The target in assay [1] is T1, Peroxisome proliferator-activated receptor gamma (Homo sapiens, UniProt P37231).
T1 sequence (P37231 whole entry): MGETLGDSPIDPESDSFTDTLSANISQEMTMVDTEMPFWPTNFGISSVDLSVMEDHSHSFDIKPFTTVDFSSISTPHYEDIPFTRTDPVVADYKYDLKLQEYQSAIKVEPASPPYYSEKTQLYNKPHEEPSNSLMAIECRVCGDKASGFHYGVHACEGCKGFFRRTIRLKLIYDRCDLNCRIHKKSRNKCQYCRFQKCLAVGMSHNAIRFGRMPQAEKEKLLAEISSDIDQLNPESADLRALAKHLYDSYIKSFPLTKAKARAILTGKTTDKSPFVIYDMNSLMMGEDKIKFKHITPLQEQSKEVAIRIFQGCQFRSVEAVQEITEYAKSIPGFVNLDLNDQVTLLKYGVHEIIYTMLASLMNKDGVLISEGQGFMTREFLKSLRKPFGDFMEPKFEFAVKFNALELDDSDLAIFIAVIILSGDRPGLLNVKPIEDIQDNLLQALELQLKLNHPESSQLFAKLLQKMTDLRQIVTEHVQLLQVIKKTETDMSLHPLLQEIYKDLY
Type of assay: cell-based, COS-1.

The nature of assay [2]: Induction of [14C]oleic acid oxidation in a human myotubes after 4 days by beta liquid scintillation counting. The format is functional. In short, it runs like this: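 Satellite cells from human abdominal muscle biopsies of healthy donors, differentiated to myotubes for 7 days in DMEM (5.5 mM glucose) with 2% FCS and 25 pM insulin. Then [1-14C]oleic acid (1 µCi/mL, 100 µM) in DPBS with 10 mM HEPES and 1 mM L-carnitine, 4 h at 37 °C. Trapped CO2 counted by scintillation, normalized to protein. EC50 from three independent experiments in quadruplicate, mean ± SD.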

Assay [3] has as its target T2, Peroxisome proliferator-activated receptor delta (Homo sapiens, UniProt Q03181).
T2 sequence (Q03181 whole entry): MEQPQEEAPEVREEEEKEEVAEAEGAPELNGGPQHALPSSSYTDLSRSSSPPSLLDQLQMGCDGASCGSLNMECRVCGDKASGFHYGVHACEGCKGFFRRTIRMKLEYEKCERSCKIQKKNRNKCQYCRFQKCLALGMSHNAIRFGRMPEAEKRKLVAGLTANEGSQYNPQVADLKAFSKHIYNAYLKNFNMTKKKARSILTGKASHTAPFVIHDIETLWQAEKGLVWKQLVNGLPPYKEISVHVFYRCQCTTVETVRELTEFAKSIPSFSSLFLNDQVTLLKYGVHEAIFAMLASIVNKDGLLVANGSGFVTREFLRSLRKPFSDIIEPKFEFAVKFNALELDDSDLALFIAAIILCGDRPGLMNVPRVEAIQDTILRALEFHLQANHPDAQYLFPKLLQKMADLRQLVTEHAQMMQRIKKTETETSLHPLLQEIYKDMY
Put plainly: Agonist activity at human PPARdelta ligand binding domain expressed in COS-1 cells after 24 hrs by luciferase reporter gene-based luminometric analysis. Type of assay: cell-based.

The target in assay [4] is T3, Peroxisome proliferator-activated receptor alpha (Homo sapiens, UniProt Q07869).
T3 sequence (Q07869 whole entry): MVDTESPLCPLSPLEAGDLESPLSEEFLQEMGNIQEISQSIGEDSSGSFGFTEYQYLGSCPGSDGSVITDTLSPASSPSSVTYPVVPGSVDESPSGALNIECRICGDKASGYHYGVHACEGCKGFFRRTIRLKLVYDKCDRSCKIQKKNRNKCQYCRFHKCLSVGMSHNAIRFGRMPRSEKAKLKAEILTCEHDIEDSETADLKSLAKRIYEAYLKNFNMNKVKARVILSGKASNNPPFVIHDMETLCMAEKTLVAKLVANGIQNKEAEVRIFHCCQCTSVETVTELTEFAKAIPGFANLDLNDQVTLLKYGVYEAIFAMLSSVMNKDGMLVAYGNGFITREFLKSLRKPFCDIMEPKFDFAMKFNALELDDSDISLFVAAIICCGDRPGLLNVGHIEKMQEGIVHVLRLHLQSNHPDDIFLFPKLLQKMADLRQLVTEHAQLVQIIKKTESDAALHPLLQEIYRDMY
Put plainly: Agonist activity at human PPARalpha ligand binding domain expressed in COS-1 cells co-transfected with Gal4 after 24 hrs by luciferase reporter gene assay. Type of assay: cell-based.

A value given as a limit tells only on which side of the number the result lay.

For `CCc1cc(SCc2sc(-c3ccc(C(F)(F)F)cc3)nc2C)ccc1OC(F)C(=O)O` (racemic), the EC50 in assay [1] was more than 1000 nM; in assay [2] it was 5 nM; in assay [3], 290 nM; in assay [4] it was 710 nM.
With `CC/C=C\C/C=C\C/C=C\C/C=C\CC/C=C/C=C/C(=O)O`, the figures for the 50% effective concentration (EC50) in assay [1], in assay [3] and in assay [4] were more than 1000 nM, more than 1000 nM and 32 nM, respectively.
Consider `Cc1cc(SCc2sc(-c3ccc(C(F)(F)F)cc3)nc2C)ccc1OC(F)C(=O)O` (racemic), for which the EC50 in assay [1] is more than 1000 nM; in assay [2], 3.7 nM; in assay [3], 55 nM; in assay [4], 560 nM.
Compound `CN(CCOc1ccc(CC2SC(=O)NC2=O)cc1)c1ccccn1` (configuration not stated) [ROSIGLITAZONE] displayed an EC50 in assay [2] of more than 1000 nM.
On to `Cc1nc(-c2ccc(C(F)(F)F)cc2)sc1CSc1ccc(OC(F)C(=O)O)c(C(C)C)c1` (racemic), for which the EC50 in assay [1] was more than 1000 nM; in assay [2] it was 31.4 nM; in assay [3], 580 nM; in assay [4] it was 735 nM.
In turn, `Cc1cc(SCc2sc(-c3ccc(C(F)(F)F)cc3)nc2C)ccc1OCC(=O)O` [GW501516] gave an EC50 in assay [2] of 0.03 nM.
